# In paper PMC2192647 (The Journal of Cell Biology, 2000):
# Entries after “also recorded” stand apart in the source; their conditions may differ. Like-named read-outs stand apart in the source and are kept apart here.
# T1: MMP-1 (Homo sapiens, UniProt P03956)
# T1 sequence (P03956 100-469): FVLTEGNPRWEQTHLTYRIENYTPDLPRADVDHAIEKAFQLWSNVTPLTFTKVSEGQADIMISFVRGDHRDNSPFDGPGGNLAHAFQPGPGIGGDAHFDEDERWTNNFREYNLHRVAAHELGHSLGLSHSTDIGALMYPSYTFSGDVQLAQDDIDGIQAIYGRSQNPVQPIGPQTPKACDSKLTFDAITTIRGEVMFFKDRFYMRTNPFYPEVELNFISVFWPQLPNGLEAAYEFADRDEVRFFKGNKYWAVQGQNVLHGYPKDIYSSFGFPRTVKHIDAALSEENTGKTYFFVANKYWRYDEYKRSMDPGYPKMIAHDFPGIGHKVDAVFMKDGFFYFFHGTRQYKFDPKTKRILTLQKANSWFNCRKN
# B1: HB-EGF: human recombinant heparin-binding EGF-like growth factor, soluble form (protein, UniProt Q99075 63-148, looked up)
# Heparin-binding EGF-like …: DLQEADLDLLRVTLSSKPQALATPNKEEHGKRKKKGKGLGKKRDPCLRKYKDFCIHGECKYVKELRAPSCICHPGYHGERCHGLSL
# Experiments:
# [1] = tested on: EGFR; assay: Wound-induced EGFR tyrosine phosphorylation in cultured keratinocytes; assay type: cell-based, human; details: wounded keratinocytes
# In short: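 Keratinocytes grown 72 h on collagen-coated 10-cm dishes (5 × 10^5/dish). Starved 2 h in BHE-free medium ± test compound (1 μM), cycloheximide (50 μM) or HB-EGF neutralizing antibody No. 197 (10 μg/ml). Tip-scrape wounded, incubated set times at 37°C. Lysates in Triton/vanadate buffer; EGFR immunoprecipitated overnight at 4°C with protein A-Sepharose. Run on 6% SDS-PAGE, PVDF-blotted, probed, ABC/ECL detection.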
# [2] = tested on: AP-tag HB-EGF; assay: TPA-inducible shedding of AP-tag HB-EGF in CHO transfectants; assay type: cell-based, human; details: 60 nM TPA
# [3] = tested on: AP-tag AR; assay: TPA-inducible shedding of AP-tag AR in CHO transfectants; assay type: cell-based, human; details: 60 nM TPA
# [4] = tested on: AP-tag TGF-α; assay: TPA-inducible shedding of AP-tag TGF-α in CHO transfectants; assay type: cell-based, human; details: 60 nM TPA; for Percent inhibition at 1 μM TGF-α: 1 μM inhibitor, CHO transfectants
# [5] = tested on: plasminogen-deficient mice; details: plasminogen-deficient mice ref Lund et al. 1999; cited from earlier work
# [6] = tested on: Human keratinocytes; assay: Keratinocyte migration after wounding; assay type: cell-based; details: for Block of migration relative to the control: 10 μM, Fig. 6 b; for Keratinocyte migration into wound area: 3 d, antibody No. 425 10 μg/ml, AG1478 30 nM, OSU8-1 1 μM
# In short: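 Human keratinocytes grown on type I collagen-coated dishes or 6-well plates. At subconfluency, switched to BHE-free medium and scraped with a wide silicone rubber scraper. Washed once to remove floating cells, then re-fed BHE-free medium with or without test compound, antibody No. 425 (10 μg/ml), AG1478 (30 nM), or test compound plus HB-EGF (20 ng/ml). Cultured 3 d at 37°C.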
# [7] = tested on: Human keratinocytes; assay: Keratinocyte growth; assay type: cell-based; details: 3 d
# In short: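 Human keratinocytes kept in supplemented MCDB153. Seeded at 10^5 cells/well in 6-well plates and grown 3 d with or without test compound (1 μM), EGFR neutralizing antibody No. 425 (10 μg/ml) or AG1478 (30 nM). Values are averages of triplicate experiments.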
# [8] = target: T1, MMP-1; assay: MMP-1 inhibition; assay type: biochemical
# [9] = target: MMP-3 (Homo sapiens, UniProt P08254); assay: MMP-3 inhibition; assay type: biochemical; details: read-out: IC50 MMP-3
# [10] = target: MMP-9 (Homo sapiens, UniProt P14780); assay: MMP-9 inhibition; assay type: biochemical; details: read-out: IC50 MMP-9
# [11] = tested on: wild-type HB-EGF, TGF-α, and AR; assay: TPA-inducible shedding of wild-type ligands in CHO transfectants; assay type: cell-based, human; details: 10 μM, Fig. 2 b
# In short: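 CHO cells stably expressing untagged HB-EGF, AR or TGF-α, seeded at 2 × 10^5/6-cm dish, grown 24 h in Ham's F12/10% FCS. Surface-biotinylated with 0.1 mg/ml sulfo-NHS-biotin, 15 min on ice. Preincubated ±10 μM test compound for 10 min, then 30 min at 37°C with TPA plus compound. Ligands immunoprecipitated with specific antibodies and protein A; SDS-PAGE/Western blot, avidin-HRP/ECL detection.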
# [12] = tested on: EGFR ligands; assay: Release of soluble EGFR ligands from wounded keratinocytes; assay type: cell-based, human; details: 1 μM
# In short: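 Subconfluent keratinocytes in BHE-free medium tip-scraped in cross-stripes 5 mm apart, washed, then re-fed with or without test compound. Conditioned media collected at several times (37°C). Media added to EP170.7 cells (2 × 10^4/well) for 36 h, then [3H]thymidine (1 μCi/well) for 6 h; DNA incorporation measured. HB-EGF neutralised by preincubating with antibody No. 197 (10 μg/ml final). Four independent experiments.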
# [13] = tested on: AP-tag HB-EGF; assay: Wound-induced shedding of AP-tag HB-EGF in HaCat transfectants; assay type: cell-based, human; details: 1 μM, 60 min after wounding
# [14] = tested on: AP-tag AR; assay: Wound-induced shedding of AP-tag AR in HaCat transfectants; assay type: cell-based, human; details: 1 μM, 60 min after wounding
# [15] = tested on: AP-tag TGF-α; assay: Wound-induced shedding of AP-tag TGF-α in HaCat transfectants; assay type: cell-based, human; details: 1 μM, 60 min after wounding
# [16] = tested on: keratinocytes; assay: Juxtacrine growth factor assay; assay type: cell-based, human; details: 1 μM, Fig. 7 a
# In short: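 Keratinocytes plated at 10^5 cells/well and grown 12 h. Soluble HB-EGF/AR stripped by washing in medium containing 2 M NaCl. Cells fixed in 5% buffered formalin for 5 min, then washed in RPMI 1640/10% FCS. EP170.7 cells (10^5/well) added with [3H]thymidine for 6 h. Thymidine incorporation into EP170.7 DNA measured. Averages of triplicate experiments.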
# [17] = tested on: keratinocytes; assay: Keratinocyte migration assay in a Boyden chamber; assay type: cell-based, human
# In short: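 Keratinocytes grown 72 h on collagen-coated dishes, detached with trypsin-EDTA for ≤1 min, resuspended at 10^5 cells/ml. Samples placed in bottom wells of a 48-well Boyden chamber: recombinant HB-EGF, or serially diluted 48-h wounded-culture conditioned medium, with test compound added top or bottom. Collagen-coated 8-μm polycarbonate membrane; 50 μl cells per top well. Ran 4 h at 37°C. Migrated cells fixed, hematoxylin-stained, counted microscopically.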
# [18] = tested on: BALB/c mice; assay: In vivo wound assay, full-thickness wounds in mice; details: HB-EGF 5 μg/ml in addition to 10 mM OSU8-1, day 6
# In short: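 Female BALB/c mice, 8 wk old, housed singly, anaesthetised with diethylether. Two 6-mm full-thickness punch wounds on the back, left open. Each wound received 500 μl daily for 5 d. One side got vehicle (1.5% carboxymethylcellulose in sterile PBS). The other got 10 mM test compound (n = 10) or test compound plus 5 μg/ml HB-EGF (n = 5). Wounds excised day 6, formalin-fixed, sectioned anterior-posterior, anti-cytokeratin stained.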
# Sequence of MMP-3 (P08254 100-477, species assumed): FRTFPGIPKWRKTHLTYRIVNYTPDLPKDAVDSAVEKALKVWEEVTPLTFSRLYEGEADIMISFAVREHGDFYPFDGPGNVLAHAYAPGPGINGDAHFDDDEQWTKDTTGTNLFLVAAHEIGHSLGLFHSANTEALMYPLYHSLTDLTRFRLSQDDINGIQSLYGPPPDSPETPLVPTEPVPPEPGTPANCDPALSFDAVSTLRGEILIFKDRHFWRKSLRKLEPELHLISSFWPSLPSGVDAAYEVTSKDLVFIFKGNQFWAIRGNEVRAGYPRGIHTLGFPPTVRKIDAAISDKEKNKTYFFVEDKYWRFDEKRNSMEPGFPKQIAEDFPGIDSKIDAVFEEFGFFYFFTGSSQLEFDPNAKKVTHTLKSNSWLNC
# Sequence of MMP-9 (P14780 94-707, species assumed): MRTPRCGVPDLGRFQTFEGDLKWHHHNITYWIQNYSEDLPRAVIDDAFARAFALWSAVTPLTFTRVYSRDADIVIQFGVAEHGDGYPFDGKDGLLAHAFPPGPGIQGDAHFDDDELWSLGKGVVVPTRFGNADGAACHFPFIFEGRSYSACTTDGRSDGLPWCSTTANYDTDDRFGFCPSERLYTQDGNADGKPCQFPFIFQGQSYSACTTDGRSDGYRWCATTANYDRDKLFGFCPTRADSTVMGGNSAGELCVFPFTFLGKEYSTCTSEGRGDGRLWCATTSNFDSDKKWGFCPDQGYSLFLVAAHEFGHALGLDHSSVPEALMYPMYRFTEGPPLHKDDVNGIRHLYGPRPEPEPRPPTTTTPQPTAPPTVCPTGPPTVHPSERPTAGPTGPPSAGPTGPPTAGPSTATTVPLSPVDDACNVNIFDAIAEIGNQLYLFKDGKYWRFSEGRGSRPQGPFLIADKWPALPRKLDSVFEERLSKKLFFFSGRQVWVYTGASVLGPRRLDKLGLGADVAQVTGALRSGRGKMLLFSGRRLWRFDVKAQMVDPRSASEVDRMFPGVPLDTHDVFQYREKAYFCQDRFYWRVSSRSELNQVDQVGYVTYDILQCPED
molecule,measurement,setting,value
"C[C@@H]1C[C@@H]([C@H](O)CC2CC(=O)NC(=O)C2)C(=O)[C@@H](C)C1 [Cycloheximide, cycloheximide]",EGFR activation induced by wounding,[1]; 50 μM,failed to abrogate; also recorded: did not abrogate
"CCCCCCCCCCCCCC(=O)O[C@@H]1[C@@H](C)[C@@]2(O)[C@@H](C=C(CO)C[C@]3(O)C(=O)C(C)=C[C@@H]23)[C@@H]2C(C)(C)[C@]12OC(C)=O [TPA, 12-O-tetradecanoylphorbol-13-acetate, reference compound]",Induction of shedding of AP-tag HB-EGF,[2]; 30 min,induced the shedding
same,Induction of shedding of AP-tag AR,[3]; 30 min,less effective
same,Induction of shedding of AP-tag TGF-α,[4]; 30 min,induced the shedding
CNC(=O)[C@H](Cc1c[nH]c2ccccc12)NC(=O)[C@@H](CC(=O)NO)CC(C)C [galardin],Wound healing,[5],completely arrested
"COc1ccc(S(=O)(=O)N2Cc3cc(O)c(O)cc3CC2C(=O)NO)cc1 (centres unmarked) [OSU9-6, [6,7-dihydroxy-3-(N-hydroxycarbamoyl)-2-(4-methoxybenzenesulfonyl)-1,2,3,4-tetrahydroisoquinoline]]",Percent inhibition at 1 μM TGF-α,[4]; 30 min,5%
same,Block of migration relative to the control,[6],~70%
"COc1cc2ncnc(Nc3cccc(Cl)c3)c2cc1OC [AG1478, reference compound]",Keratinocyte migration into wound area,[6],suppressed
same,"Proliferation, % of the control","[7]; antibody No. 425 10 μg/ml, AG1478 30 nM",10–15 % of the control
"CNC(=O)[C@H](Cc1cccc2c1CCCC2)NC(=O)[C@H](CC(C)C)[C@H](C)C(=O)NO [OSU8-1, [4-(N-hydroxyamino)-2R-isobutyl-3S-methylsuccinyl]-L-3-(5,6,7,8-tetra-hydro-1-naphthyl)alanine-N-methylamide]",Block of shedding of AP-tag HB-EGF,"[2]; 1 μM, Fig. 2 a",markedly blocked
same,Block of TPA-inducible shedding of AP-tag HB-EGF,"[2]; 10 μM, Fig. 2 a",significantly blocked
same,Percent inhibition at 1 μM AR,"[3]; 1 μM inhibitor, 30 min, CHO transfectants",70%
same,Block of shedding of AP-tag AR,"[3]; 1 μM, Fig. 2 a",markedly blocked
same,Block of TPA-inducible shedding of AP-tag AR,"[3]; 10 μM, Fig. 2 a",significantly blocked
same,Block of shedding of AP-tag TGF-α,"[4]; 1 μM, Fig. 2 a",partially blocked
same,Block of TPA-inducible shedding of AP-tag TGF-α,"[4]; 10 μM, Fig. 2 a",significantly blocked
same,IC50,[8]; read-out: IC50 MMP-1,0.3 nM
same,IC50,"[8]; read-out: IC50s for all three MMPs, range across MMP-1, MMP-3 and MMP-9",0.3 to 2.9 nM
same,IC50,[9],2.9 nM
same,IC50,[10],0.3 nM
same,"TPA-inducible shedding of wild-type HB-EGF, TGF-α, and AR",[11],abrogation
same,Release of EGFR ligands after wounding,[12],abrogated completely
same,EGFR activation after wounding,[1]; 1 μM,abrogated completely
same,Inhibition of wound-induced shedding of AP-tag HB-EGF,[13],effective at inhibiting
same,Inhibition of wound-induced shedding of AP-tag AR,[14],effective at inhibiting
same,Effect on wound-induced AP-tag TGF-α shedding,[15],no effect
same,Keratinocyte migration into wound area,[6],significantly suppressed
same,Inhibition of cell growth,"[7]; 1 μM, Fig. 7 b",~50%
same,Juxtacrine growth activity of keratinocytes,[16],slightly upregulated
same,Fold less potent at promoting migration: conditioned medium collected in the presence of OSU8-1,"[17]; 48-h conditioned medium of wounded keratinocytes, 1 μM OSU8-1, Fig. 7 d",~30 fold
same,Effect on migration of keratinocytes induced by conditioned medium,"[17]; various concentrations of OSU8-1 added to the conditioned medium, Fig. 7 e",no effect
"CNC(=O)[C@H](Cc1cccc2ccccc12)NC(=O)[C@@H](CC(=O)NO)CC(C)C [OSU7-6, [4-(N-hydroxyamino)-2R-isobutylsuccinyl]-L-3-(1-naphthyl)-alanine-N-methylamide]",Percent inhibition at 1 μM TGF-α,[4]; 30 min,5%
same,IC50,[8]; read-out: IC50 MMP-1,0.35 nM
same,IC50,[9],2 nM
same,IC50,[10],0.4 nM
same,Block of migration relative to the control,[6],~70%
B1,Concentration of maximal stimulation of keratinocyte migration,"[17]; recombinant HB-EGF, Boyden chamber, Fig. 7 c",10 ng/mL
same,Keratinocyte migration and regeneration of the epidermis,[18],completely restored
